Structures are written as SMILES. Several values for one entry are separate records, joined by “and”; a condition that tells them apart may be missing. Equal entries are not always repeated.

For orientation: Kd means the equilibrium constant for the complex coming apart.

For assay [1], the system named is CYP125MRCA. Description: UV-Vis spin-state. In kind it is binding. The note with it: 30 °C, enzyme ~2 μM.
Assay [2] has as its system CYP125MRCA. Description: In vitro oxidation assay, spinach ferredoxin/ferredoxin reductase/NADPH, GC-MS. Type of assay: biochemical. The note with it: substrate 100 μM, enzyme 2 μM, 20 h, room temperature.
Assay [3] addresses CYP125MRCA. Description: UV-Vis difference-spectrum substrate titration. In kind it is binding. The note with it: read-out: Kd (Hill model), Table 1.
Assay [4] deals with CYP125A1. Conditions: read-out: Kd CYP125A1; cited from earlier work.
For assay [5], the system named is CYP125MRCAAlt. The assay is described as follows: UV-Vis spin-state shift binding screen after imidazole treatment. The note with it: enzyme pre-treated with imidazole (~1.3 mM).
Assay [6] deals with MmarCYP125A7. Conditions: cited from earlier work.
In assay [7] the test system is CYP125MRCAAlt. Description: In vitro oxidation assay, spinach ferredoxin/ferredoxin reductase/NADPH, GC-MS. In kind it is biochemical. Conditions: reconstituted spinach ferredoxin/reductase/NADPH system. A digest of the protocol: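 Enzyme (2 μM in the method text) and substrate (100 μM) were equilibrated 3 min at room temperature in oxygenated 50 mM Tris, pH 7.4. Added G6P (5 mM), G6PDH (0.7 U/mL), ferredoxin (4 μM), reductase (0.2 U/mL) and catalase (0.03 mg/mL), then NADPH (1 mM). Ran 20 h, quenched with HCl, octanoic acid internal standard, ethyl acetate extraction, BSTFA/TMCS derivatisation, products assigned by mass spectra and retention times.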

The test system of assay [8] is Mtb CYP125A1. Conditions: cited from earlier work.
The test system of assay [9] is CYP125MRCA. In kind it is biochemical. Conditions: 1 : 1 mixture of substrates.
For assay [10], the system named is CYP125A1, CYP125A6 and CYP125A7. The note with it: cited from earlier work.
Assay [11] deals with CYP125A1. Conditions: cited from earlier work.

On to `CC(C)CCC[C@@H](C)[C@H]1CC[C@H]2[C@@H]3C[C@@H]4O[C@@]45C[C@@H](O)CC[C@]5(C)[C@H]3CC[C@]12C` [5,6α-epoxycholesterol], for which the “Substrate-induced shift of the Soret band (LS to HS)” value (shortened to “Substrate-induced shift”) in assay [1] is given as “Complete or near-complete spin-state shifts”.
On to `CC(C)CCC[C@@H](C)[C@H]1CC[C@H]2[C@@H]3C(=O)C=C4C[C@@H](O)CC[C@]4(C)[C@H]3CC[C@]12C` [7-ketocholesterol], for which, in assay [1], the “Substrate-induced shift” value was “Complete or near-complete spin-state shifts”.
On the same count and under the same terms, under `CC(C)CCC[C@@H](C)[C@H]1CC[C@H]2[C@@H]3[C@H](O)C=C4C[C@@H](O)CC[C@]4(C)[C@H]3CC[C@]12C` [7α-hydroxycholesterol] stands “Complete or near-complete spin-state shifts”.
Still for that read-out and setting: under `CC(C)CCC[C@@H](C)[C@H]1CC[C@H]2[C@@H]3[C@@H](O)C=C4C[C@@H](O)CC[C@]4(C)[C@H]3CC[C@]12C` [7β-hydroxycholesterol] stands “Complete or near-complete spin-state shifts”.
`CC(C)[C@H](C)CC[C@@H](C)[C@H]1CC[C@H]2[C@@H]3CC=C4C[C@@H](O)CC[C@]4(C)[C@H]3CC[C@]12C` [campesterol]: in assay [2], the “Oxidation by CYP125MRCA (products by GC-MS)” value is reported as “able to effectively oxidise”. Further, in assay [1], the “Substrate-induced shift” value is “complete shift of the Soret band to the high spin peak at ∼391 nm”. Besides, the Kd in assay [3] was found to be 4190 ± 50 nM.
For `CC(C)CCC[C@@H](C)[C@H]1CC[C@H]2[C@@H]3CCC4=CC(=O)CC[C@]4(C)[C@H]3CC[C@]12C` [cholest-4-en-3-one], in assay [2], the “Oxidation by CYP125MRCA (products by GC-MS)” value was “able to oxidise”. Besides, the Kd in assay [4] was 1180 ± 110 nM; in [6], 700 ± 400 nM; in [3], 850 ± 20 nM. Also, the “Binding detected by shift back to HS peak” value in assay [5] is “found to bind”. Moreover, in assay [1], the “Substrate-induced shift” value is recorded as “completely shift the Soret band to ∼390 nm”.
For `CC(C)CCC[C@@H](C)[C@H]1CC[C@H]2[C@@H]3CC=C4C[C@@H](O)CC[C@]4(C)[C@H]3CC[C@]12C` [cholesterol], the “Oxidation by CYP125MRCAAlt (products by GC-MS)” value in assay [7] was “able to oxidise cholesterol, albeit with a lower efficiency and 26-hydroxycholesterol being the major product”. In assay [2], the “Oxidation by CYP125MRCA (products by GC-MS)” value is “able to oxidise and 26-cholestenoic acid being the major product”. The Kd in [4] was 110 ± 60 nM; in assay [3], 2000 ± 50 nM. Besides, the “Preference for cholesterol over sitosterol” value in [8] is 1.8 fold. Also, in assay [5], the “Binding detected by shift back to HS peak” value is “found to bind”. Moreover, the “Substrate-induced shift” value in [1] is listed as “completely shift the Soret band to ∼390 nm”.
As for `CC(C)=CCC[C@@H](C)[C@H]1CC[C@H]2[C@@H]3CC=C4C[C@@H](O)CC[C@]4(C)[C@H]3CC[C@]12C` [desmosterol], the “Substrate-induced shift” value in assay [1] was “minimal perturbations of the heme centre”.
`CC(C)[C@@H](C)/C=C/[C@@H](C)[C@H]1CC[C@H]2C3=CC=C4C[C@@H](O)CC[C@]4(C)[C@H]3CC[C@]12C` [ergosterol]: the “Substrate-induced shift” value in [1] was “minimal perturbations of the heme centre”.
Regarding `CC[C@H](CC[C@@H](C)[C@H]1CC[C@H]2[C@@H]3CCC4=CC(=O)CC[C@]4(C)[C@H]3CC[C@]12C)C(C)C` [stigmast-4-en-3-one], the “Preference for stigmast-4-en-3-one versus cholest-4-en-3-one” value in assay [9] was found to be 3.2 fold. Further, the “Binding detected by shift back to HS peak” value in [5] is given as “found to bind”. For the same molecule, the “Substrate-induced shift” value in assay [1] is recorded as “complete shift of the Soret band to the high spin peak at ∼391 nm”. The Kd in assay [3] came out at 1610 ± 110 nM.
`CC[C@H](/C=C/[C@@H](C)[C@H]1CC[C@H]2[C@@H]3CC=C4C[C@@H](O)CC[C@]4(C)[C@H]3CC[C@]12C)C(C)C` [stigmasterol]: the “Substrate-induced shift” value in [1] is reported as “complete shift of the Soret band to the high spin peak at ∼391 nm”. Moreover, the Kd in [3] worked out at 2040 ± 120 nM.
Take `C=C1CC[C@H](O)C/C1=C/C=C1\CCC[C@]2(C)[C@@H]([C@H](C)CCCC(C)C)CC[C@@H]12` [vitamin D3, cholecalciferol]: the “Oxidation by CYP125MRCAAlt (products by GC-MS)” value in assay [7] is listed as “No 25- or 26-hydroxylation activity”. In assay [10], the “Spectral shift in the Soret band” value is “does not induce a spectral shift in the Soret band”. Besides, the “Oxidation by CYP125MRCA (products by GC-MS)” value in [2] is “oxidised by CYP125MRCA into four hydroxylation products and one partially underivatised alcohol product”. In assay [5], the “Binding detected by shift back to HS peak” value is “found to bind”. The “Substrate-induced shift” value in [1] is “complete shift in the Soret band to HS”. For the same molecule, the Kd in assay [3] turned out to be 1600 ± 220 nM. Also, in [11], the “Oxidation of vitamin D3 by CYP125A1” value is recorded as “does not oxidise”.

These data come from publication PMC12100521 (Chemical Science, 2025).
